Data published in ChEMBL document CHEMBL4028881, “Synthesis, Pharmacology, and Molecular Docking Studies on 6-Desoxo-N-methylmorphinans as Potent μ-Opioid Receptor Agonists” (J Med Chem, 2017).

Key:
[1] = target: Mu-type opioid receptor (Homo sapiens) (UniProt P35372); test: Agonist activity at recombinant human MOR expressed in CHO cell membranes after 60 mins by [35S]GTPgammaS binding assay; type: functional
Outline: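 [35S]GTPγS binding stimulated by ligand in membranes from CHO cells stably expressing human MOR. Values are mean ± SEM of at least three independent experiments.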

[2] = target: Mu-type opioid receptor (Homo sapiens) (UniProt P35372); test: Displacement of [3H]-DAMGO from recombinant human MOR expressed in CHO cell membranes after 60 mins by liquid scintillation counting
Outline: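 Competition binding on membranes from CHO cells stably transfected with recombinant human MOR. Affinity is reported as Ki. Values are mean ± SEM of at least three independent experiments.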

Mus musculus = test: Potency index, ratio of moprhine ED50 for antinociceptive activity in sc dosed […] mouse to compound ED50 for antinociceptive activity in sc dosed CD1 mouse; type: functional
Homo sapiens = species on record: Homo sapiens; test: Selectivity ratio of Ki for recombinant human DOR expressed in CHO cell membranes to Ki for recombinant human MOR expressed in CHO cell membranes; type: cell-based

Chain of Mu-type opioid receptor (Homo sapiens) (P35372 whole entry): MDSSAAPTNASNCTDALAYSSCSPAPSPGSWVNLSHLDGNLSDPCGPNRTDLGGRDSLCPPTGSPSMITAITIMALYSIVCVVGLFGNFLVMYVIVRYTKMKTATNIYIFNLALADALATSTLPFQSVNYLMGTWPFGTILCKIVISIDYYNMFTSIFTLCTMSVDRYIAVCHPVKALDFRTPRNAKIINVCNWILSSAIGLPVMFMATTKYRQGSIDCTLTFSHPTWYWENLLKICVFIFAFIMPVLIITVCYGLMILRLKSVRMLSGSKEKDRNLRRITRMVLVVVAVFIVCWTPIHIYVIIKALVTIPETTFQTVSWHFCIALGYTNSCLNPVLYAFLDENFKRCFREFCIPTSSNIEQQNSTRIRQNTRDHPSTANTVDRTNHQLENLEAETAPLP

| SMILES | Activity [1] | inhibition [2] | Ratio ED50 (Mus musculus) | Ratio Ki (Homo sapiens) |
| --- | --- | --- | --- | --- |
| CN1CC[C@]23c4c5ccc(O)c4O[C@H]2CCC[C@@]3(O)[C@H]1C5 | Dose-dependent effect | Dose-dependent effect | <=1020 | – |
| CN1CC[C@]23c4c5ccc(O)c4O[C@H]2CCC[C@@]3(OCc2ccccc2)[C@H]1C5 | Dose-dependent effect | Dose-dependent effect | <=1020 | 21 |
| CN1CC[C@]23c4c5ccc(O)c4O[C@H]2C(=O)CC[C@@]3(OCc2ccccc2)[C@H]1C5 | Dose-dependent effect | Dose-dependent effect | <=1020 | – |
| CO[C@@]12CCC[C@@H]3Oc4c(O)ccc5c4[C@@]31CCN(C)[C@@H]2C5 | Dose-dependent effect | Dose-dependent effect | <=1020 | – |
| CO[C@@]12CCC(=O)[C@@H]3Oc4c(O)ccc5c4[C@@]31CCN(C)[C@@H]2C5 | Dose-dependent effect | Dose-dependent effect | <=1020 | – |
| CO[C@@]12CCC[C@]3(C)Oc4c(O)ccc5c4[C@@]31CCN(C)[C@@H]2C5 | – | – | <=1020 | – |
| CO[C@@]12CCC(=O)[C@]3(C)Oc4c(O)ccc5c4[C@@]31CCN(C)[C@@H]2C5 | Dose-dependent effect | Dose-dependent effect | <=1020 | – |
